Experimental findings from ChEMBL document CHEMBL1135300, “The mechanism of the irreversible inhibition of estrone sulfatase (ES) through the consideration of a range of methane- and amino-sulfonate-based compounds” (Bioorg Med Chem Lett, 2002) are described below.

One assay has as its target T1, Steryl-sulfatase (Homo sapiens, UniProt P08842).
T1 sequence (P08842 whole entry): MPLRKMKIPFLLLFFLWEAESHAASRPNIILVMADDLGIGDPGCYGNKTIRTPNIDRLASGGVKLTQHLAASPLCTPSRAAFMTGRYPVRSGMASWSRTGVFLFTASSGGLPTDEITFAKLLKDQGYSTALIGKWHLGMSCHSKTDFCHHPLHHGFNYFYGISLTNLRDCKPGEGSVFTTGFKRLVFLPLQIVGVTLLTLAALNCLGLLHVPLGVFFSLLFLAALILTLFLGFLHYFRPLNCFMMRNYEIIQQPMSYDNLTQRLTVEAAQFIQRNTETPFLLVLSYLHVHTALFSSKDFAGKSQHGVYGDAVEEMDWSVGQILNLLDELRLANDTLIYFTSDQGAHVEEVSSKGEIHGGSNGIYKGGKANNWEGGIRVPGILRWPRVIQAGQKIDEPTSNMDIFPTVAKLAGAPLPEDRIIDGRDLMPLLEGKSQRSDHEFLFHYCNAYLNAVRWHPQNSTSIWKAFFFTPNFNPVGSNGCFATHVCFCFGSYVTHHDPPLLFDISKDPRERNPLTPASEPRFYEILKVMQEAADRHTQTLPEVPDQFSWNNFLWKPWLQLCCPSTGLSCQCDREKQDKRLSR
The assay can be described thus: In vitro inhibition of estrone sulfatase. An outline of the steps:
(§1)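 ³H-estrone sulfate (750,000 dpm per tube) with inhibitors from ethanol stock, ethanol evaporated under nitrogen. Placental microsomes in 0.05 M Tris–HCl, pH 7.2, were prewarmed 5 min at 37 °C, then added; 1 mL total, incubated 20 min at 37 °C. Toluene quench, extraction, and scintillation counting of product. Triplicates; no-inhibitor controls; boiled-microsome blanks.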

For assay [1], the target named is T2, Steryl-sulfatase (Homo sapiens) (UniProt P08842).
T2 sequence (whole entry): T1 sequence (P08842 whole entry)
Kind of assay: In vitro inhibition of estrone sulfatase at 1 mM. An outline of the steps:
as §1

Assay [2] concerns the target T2, Steryl-sulfatase (Homo sapiens). Kind of assay: In vitro inhibition of estrone sulfatase at 10 mM. An outline of the steps:
as §1

Broadly, the inhibition is the share of the control response that was lost under treatment. A high value points to a strong effect. Consider `Cc1ccc(OS(N)(=O)=O)cc1`, for which the IC50 against Steryl-sulfatase is recorded as > 10000 uM l-1. In assay [1], this molecule gave an inhibition of 27.4%.

At Steryl-sulfatase, `NS(=O)(=O)Oc1cccc(Br)c1` registered an IC50 of 257 uM l-1. This molecule registered an inhibition in assay [1] of 75.1%.

At Steryl-sulfatase, `NS(=O)(=O)Oc1cccc(I)c1` registered an IC50 of 120 uM l-1. For the same molecule, in assay [1], the inhibition is 89.4%.

Regarding `NS(=O)(=O)Oc1ccccc1` [PHENYLSULFAMATE], at Steryl-sulfatase, the IC50 is given as > 10000 uM l-1. In assay [1], this molecule came in with an inhibition of 29.7%.

`NS(=O)(=O)Oc1ccc(I)cc1` came in with an IC50 at Steryl-sulfatase of 560 uM l-1. For the same molecule, the inhibition in assay [1] amounted to 66%.

At Steryl-sulfatase, `NS(=O)(=O)Oc1ccc(F)cc1` gave an IC50 of 537 uM l-1. Further, the inhibition in assay [1] stood at 37%.

On Steryl-sulfatase, `NS(=O)(=O)Oc1cccc(Cl)c1` showed an IC50 of 537 uM l-1. For the same molecule, the inhibition in assay [1] stood at 62%.

In assay [1], `CCCCCCCCCCCCOS(C)(=O)=O` gave an inhibition of 17%.

Consider `N#Cc1ccc(OS(N)(=O)=O)cc1`, for which the IC50 against Steryl-sulfatase turned out to be 300 uM l-1. For the same molecule, the inhibition in assay [1] worked out at 74.4%.

With `Cc1cccc(OS(N)(=O)=O)c1`, the IC50 against Steryl-sulfatase is 2089 uM l-1. Also, the inhibition in assay [1] is 39.5%.

`NS(=O)(=O)Oc1cccc([N+](=O)[O-])c1` returned an IC50 at Steryl-sulfatase of 120 uM l-1. The molecule further had an inhibition in assay [1] of 90.4%.

At Steryl-sulfatase, `NS(=O)(=O)Oc1cccc(F)c1` displayed an IC50 of 2089 uM l-1. In assay [1], this molecule gave an inhibition of 79.6%.

Regarding `NS(=O)(=O)Oc1ccc([N+](=O)[O-])cc1`, the IC50 on Steryl-sulfatase is 330 uM l-1. For the same molecule, in assay [1], the inhibition was found to be 82.5%.

As to `NS(=O)(=O)Oc1ccc(Br)cc1`, at Steryl-sulfatase, the IC50 is recorded as 912 uM l-1. The molecule also yielded an inhibition in assay [1] of 50.8%.

For `CCCCCCCCOS(N)(=O)=O`, in assay [2], the inhibition came out at 0%.

For the molecule `NS(=O)(=O)OCC(Cl)Cl`, in assay [1], the inhibition amounted to 30%.

On to `CCCCCCCCCOS(C)(=O)=O`, for which the inhibition in assay [1] was 28%.

In the case of `N#Cc1cccc(OS(N)(=O)=O)c1`, the IC50 at Steryl-sulfatase was determined as 191 uM l-1. Besides, the inhibition in assay [1] amounted to 84.3%.

`CCCCCCCCCOS(N)(=O)=O`: the inhibition in assay [2] came out at 0%.

On Steryl-sulfatase, `NS(=O)(=O)Oc1ccc(Cl)cc1` returned an IC50 of 1585 uM l-1. The molecule further returned an inhibition in assay [1] of 37.6%.

Molecule `NS(=O)(=O)OCC(Cl)(Cl)Cl` showed an IC50 against Steryl-sulfatase of 750 uM l-1. The same molecule yielded an inhibition in assay [1] of 60%.

In assay [2], `CCCCCCCOS(N)(=O)=O` displayed an inhibition of 0%.

`NS(=O)(=O)OCCCl` gave an inhibition in assay [1] of 15%.
